Legend:
RAW264.7 [1] = assay: Antiinflammatory activity in mouse RAW264.7 cells assessed as inhibition of LPS-induced NO production at 50 uM by Griess assay; format: functional
Outline: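 RAW 264.7 cells grown in DMEM with 10% FBS, penicillin/streptomycin, 37 °C, 5% CO2. Seeded 5 × 10^4 cells/well for 24 h, then given sample (final 50 μM, 1% DMSO) plus 2 μg/mL LPS for 24 h. Supernatant mixed with Griess reagents I and II, absorbance read at 540 nm. % inhibition computed against LPS-only (model) and no-LPS (blank) wells.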

[2] = Cytotoxicity against mouse RAW264.7 cells assessed as reduction in cell viability after 24 hrs by MTT assay; format: cell-based
Outline: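 MTT viability test in RAW 264.7 cells plated at 5 × 10^3 per well for 24 h. Cells were treated with sample at final 50 μM in 1% DMSO for 24 h. 1% DMSO served as vehicle control and cell-free medium as blank. MTT was added for 4 h, formazan dissolved in DMSO, and absorbance read at 490 nm.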

[3] = Cytotoxicity against mouse RAW264.7 cells assessed as cell survival at 50 uM after 24 hrs by MTT assay; format: cell-based; conditions: read-out: Survival
Outline: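 RAW 264.7 mouse macrophages in DMEM with 10% FBS, penicillin and streptomycin, at 37 °C under 5% CO2. Seeded at 5 × 10^3 cells/well for 24 h, then exposed 24 h to samples at 50 μM final (1% DMSO; vehicle and cell-free blanks). MTT added, 4 h, medium replaced with DMSO, absorbance read at 490 nm.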

RAW264.7 [4] = assay: Antiinflammatory activity in mouse RAW264.7 cells assessed as inhibition of LPS-induced NO production by Griess assay; format: functional, cell-based
Outline: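 RAW 264.7 cells in DMEM/10% FBS seeded at 5 × 10^4 per well for 24 h. Samples added in DMSO (1% final) together with 2 μg/mL LPS and incubated 24 h. Nitrite read at 540 nm by Griess reagent.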

RAW264.7 [5] = assay: Inhibition of NF-kappaB (unknown origin) expressed in mouse RAW264.7 cells at 50 uM pretreated for 1 hr followed by stimulation with LPS measured after 6 hrs by luciferase reporter gene assay; format: cell-based
Outline: (§1)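 RAW 264.7 cells stably carrying a pNF-κB-Luc reporter, kept in DMEM/10% FBS with geneticin 500 μg/mL, 37 °C. Pretreated 1 h with sample (0.78–200 μM) and then stimulated with E. coli 055:B5 LPS for 6 h. […] Triplicates, mean ± SD; IC50 by sigmoidal nonlinear regression.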

[6] = Inhibition of NF-kappaB (unknown origin) expressed in mouse RAW264.7 cells pretreated for 1 hr followed by stimulation with LPS measured after 6 hrs by luciferase reporter gene assay; format: cell-based; outline: as §1

SMILES	inhibition at 50 µM (RAW264.7 [1]) [%]	CC50 at 24 h [2] [µM]	viability at 24 h, 50 µM [3] [%]	IC50 (RAW264.7 [4]) [µM]	inhibition (RAW264.7 [5]) [%]	IC50 [6] [µM]
C=C(CO)[C@@H]1C[C@@]2(C)C(=C[C@H](O)C[C@@H]2C)C[C@H]1O	15	> 50	> 90			
C=C(C)[C@@H]1C[C@@]2(C)C(=CC1=O)C[C@H](OC(C)=O)C[C@@H]2C	29	> 50	> 90			
C=C(C)[C@@H]1C[C@@]2(C)C(=C[C@H](O)C[C@@H]2C)C[C@H]1O	24	> 50	> 90			
CC(=O)O[C@H]1C(=O)C=C2C=C3OC(=O)C(C)=C3C[C@]2(C)[C@H]1C	68	> 50	> 90	22		
CC1=C2C[C@@]3(C)C(=C[C@@H](O)[C@H](O)[C@@H]3C)C=C2OC1=O	11	> 50	> 90			
O=c1c(O)c(-c2ccc(O)c(O)c2)oc2cc(O)cc(O)c12 [QUERCETIN]		> 50		15		
C=C(C)[C@@H]1C[C@@]2(C)C(=C[C@H](O)C[C@@H]2C)C[C@H]1OC(C)=O	30	> 50	> 90			
C=C(C)[C@@H]1C[C@@]2(C)C(=CC1=O)[C@H](O)[C@H](O)C[C@@H]2C	22	> 50	> 90			
CC1=C2C[C@@]3(C)C(=C[C@H](O)[C@@H](O)[C@@H]3C)C=C2OC1=O	21	> 50	> 90			
CC1=C2C[C@]3(C)[C@@H](C)C=C[C@H](O)[C@@]3(O)C=C2OC1=O	7	> 50	> 90			
C=C(CO)[C@@H]1C[C@@]2(C)C(=CC(=O)C[C@@H]2C)C[C@H]1O	7	> 50	> 90			
C=C(C(=O)O)[C@@H]1C[C@@]2(C)C(=CC1=O)C=C[C@H](OC(=O)CC/C=C/C)[C@@H]2C	97	> 50	> 90	8	40	78
C/C=C/CCC(=O)O[C@H]1C=CC2=CC(=O)[C@H](/C(C=O)=C\OC)C[C@]2(C)[C@H]1C	66	> 50	> 90	25	38	
C=C(C)[C@@H]1C[C@@]2(C)C(=CC1=O)C[C@H](O)C[C@@H]2C	16	> 50	> 90			
S=C(S)N1CCCC1 [PYRROLIDINE DITHIOCARBAMATE]						37
C/C=C/CCC(=O)O[C@H]1C=CC2=C[C@]3(O)OC(=O)C(CO)=C3C[C@]2(C)[C@H]1C	63	> 50	> 90	26	20	
CC1=C2C[C@@]3(C)C(=C[C@@H](O)[C@@H](O)[C@@H]3C)C=C2OC1=O	23	> 50	> 90			
C=C(C(=O)O)[C@@H]1C[C@@]2(C)C(=CC1=O)C=C[C@H](O)[C@@H]2C	11	> 50	> 90			
CC1=C2C[C@]3(C)[C@@H](C)C=C[C@H](O)[C@]3(O)C=C2OC1=O	12	> 50	> 90			
C=C(C)[C@@H]1C[C@@]2(C)C(=CC(=O)C[C@@H]2C)C[C@H]1O	4	> 50	> 90			
C/C=C/CCC(=O)O[C@H]1C=CC2=CC(=O)/C(=C(\C)C(=O)O)C[C@]2(C)[C@H]1C	46	> 50	> 90	45		
CC(=O)O[C@H]1[C@H](O)C=C2C=C3OC(=O)C(C)=C3C[C@]2(C)[C@H]1C	36	> 50	> 90			
CC1=C2C[C@@]3(C)C(=CC(=O)C(O)=C3C)C=C2OC1=O	16	> 50	> 90			
C/C=C/CCC(=O)O[C@H]1C=CC2=C[C@]3(O)OC(=O)C(C)=C3C[C@]2(C)[C@H]1C	92	> 50	> 90	15	42	72

— ChEMBL document CHEMBL4477165, “Eremophilane-Type Sesquiterpenoids from an Acremonium sp. Fungus Isolated from Deep-Sea Sediments” (J Nat Prod, 2016)
